According to ChEMBL document CHEMBL3525897, “Metabolism and quantification of [(18)F]DPA-714, a new TSPO positron emission tomography radioligand” (Drug Metab Dispos, 2013):

How the values were obtained:
Liver microsome = test: Drug level in Sprague-Dawley rat liver microsomes treated with DPA-714 after 15 to 60 mins by LC-MS/MS analysis
[1] = Retention time of the compound by LC-MS analysis; assay type: physicochemical
Summary of the method: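 Separation of DPA-714 and its metabolites by LC-MS on reverse-phase Atlantis C18 column (2.1x150 mm) with electrospray ionization.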

[2] = Biodistribution in baboon parotid gland at 276 +/- 60 MBq, iv up to 90 mins by PET analysis; assay type: ADME, organism-based; settings: papio anubis, in vivo, 1.5 h
Summary of the method: (§1)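 Whole-body PET (HR+) in male Papio anubis baboons after i.v. 276 ± 60 MBq (4.8 ± 2.1 nmol) [18F]DPA-714. 2D transmission scans for attenuation correction. 3D emission scans of 1 to 4 min per bed step, acquired up to 90 min post-injection. Uptake reported as SUVmax.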

[3] = Drug metabolism in baboon urine assessed as compound remaining measured at 180 mins by radio-HPLC analysis; assay type: ADME, tissue-based; settings: papio anubis, read-out: Stability
Summary of the method: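 Baboon urine collected by catheter at 180 min after injection. 1 mL injected directly onto the plasma radio-HPLC system (C18, 0.1% TFA water/acetonitrile gradient).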

[4] = Biodistribution in baboon duodenum at 276 +/- 60 MBq, iv by PET analysis; assay type: ADME, organism-based; settings: papio anubis, in vivo
Summary of the method: as §1

[5] = Biodistribution in Sprague-Dawley rat brain at 32.1 +/- 2.8 MBq, iv measured at 120 mins by radio-HPLC analysis; assay type: ADME, organism-based; settings: 32.1 MBq
Summary of the method: (§2)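 Male Sprague-Dawley rats (250-300 g) given 32.1 ± 2.8 MBq [18F]DPA-714 by tail vein and decapitated 120 min later. Brain sonicated twice in acetonitrile on ice, extracts pooled and concentrated. Plasma acetonitrile-deproteinated. Parent and radiometabolites separated by radio-HPLC (C18, 0.1% TFA water/acetonitrile gradient 20-80% B). Expressed as %ID/g. Thighbone cortex and marrow also counted. Mean ± sd of 2 experiments, 2 rats each.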

[6] = Retention time in baboon plasma by radio-HPLC analysis; assay type: ADME, cell-free; settings: papio anubis
Summary of the method: (§3)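 Isoflurane-anaesthetized baboons, 6 PET experiments. Arterial femoral plasma sampled 0-120 min and centrifuged at 4°C, then deproteinated with acetonitrile; pellet radioactivity counted and treated as metabolite. Supernatant run on radio-HPLC (C18 preparative, 0.1% TFA water/acetonitrile 20-80% over 10 min, 5 mL/min). Counts decay-corrected to injection. Parent fraction as % total; data fitted to two exponentials; mean ± sd.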

[7] = Biodistribution in baboon gallbladder at 276 +/- 60 MBq, iv measured at 42 mins by PET analysis; assay type: ADME, organism-based, Gall bladder; settings: papio anubis, in vivo, 0.7 h
Summary of the method: as §1

[8] = Half life in baboon by SPE method; assay type: ADME, organism-based; settings: papio anubis, in vivo
Summary of the method: (§4)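 Baboon arterial plasma, five samples per animal, n=3. 200 μL diluted to 400 μL with 4% HCl and loaded on HLB SPE cartridge. Washed with water, then 35/65 acetonitrile/water; parent eluted with acetonitrile. All fractions and cartridge counted. Parent given as % of eluted radioactivity or of initial sample. Compared with radio-HPLC; mono-exponential fit.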

[9] = Biodistribution in Sprague-Dawley rat plasma at 32.1 +/- 2.8 MBq, iv measured at 120 mins by radio-HPLC analysis; assay type: ADME, organism-based; settings: 32.1 MBq
Summary of the method: as §2

[10] = Ratio of drug level in brain to plasma in Sprague-Dawley rat at 32.1 +/- 2.8 MBq, iv measured at 120 mins by radio-HPLC analysis; assay type: ADME, organism-based; settings: brain and plasma, 32.1 MBq, read-out: BPR
Summary of the method: as §2

[11] = Biodistribution in baboon vertebral bodies at 276 +/- 60 MBq, iv up to 90 mins by PET analysis; assay type: ADME, organism-based; settings: papio anubis, in vivo, 1.5 h
Summary of the method: as §1

[12] = Biodistribution in baboon lung at 276 +/- 60 MBq, iv up to 90 mins by PET analysis; assay type: ADME, organism-based; settings: papio anubis, in vivo, 1.5 h
Summary of the method: as §1

[13] = Biodistribution in baboon spleen at 276 +/- 60 MBq, iv up to 90 mins by PET analysis; assay type: ADME, organism-based; settings: papio anubis, in vivo, 1.5 h
Summary of the method: as §1

[14] = Biodistribution in baboon heart at 276 +/- 60 MBq, iv up to 90 mins by PET analysis; assay type: ADME, organism-based; settings: papio anubis, in vivo, 1.5 h
Summary of the method: as §1

[15] = Metabolic stability of the compound in baboon plasma assessed as compound remaining by SPE method; assay type: ADME, cell-free; settings: papio anubis
Summary of the method: as §4

[16] = Chemical stability of the compound in saline; assay type: physicochemical; settings: buffer
[17] = Drug metabolism in baboon assessed as compound remaining measured at 30 mins by radio-HPLC analysis; assay type: ADME, organism-based; settings: papio anubis, in vivo; read-out: Stability
Summary of the method: as §3

[18] = Drug recovery in baboon by SPE method; assay type: ADME, organism-based; settings: papio anubis, in vivo; read-out: Drug recovery
Summary of the method: as §4

[19] = Biodistribution in Sprague-Dawley rat bone marrow at 32.1 +/- 2.8 MBq, iv measured at 120 mins by radio-HPLC analysis; assay type: ADME, organism-based; settings: 32.1 MBq
Summary of the method: as §2

[20] = Half life in baboon by radio-HPLC analysis; assay type: ADME, organism-based; settings: papio anubis, in vivo
Summary of the method: as §3

[21] = Biodistribution in Sprague-Dawley rat thighbone cortex at 32.1 +/- 2.8 MBq, iv measured at 120 mins by radio-HPLC analysis; assay type: ADME, organism-based, Bone element; settings: 32.1 MBq
Summary of the method: as §2

[22] = Biodistribution in baboon kidney at 276 +/- 60 MBq, iv measured at 90 mins by PET analysis; assay type: ADME, organism-based; settings: papio anubis, in vivo, 1.5 h
Summary of the method: as §1

[23] = Biodistribution in baboon kidney at 276 +/- 60 MBq, iv measured at 10 mins by PET analysis; assay type: ADME, organism-based; settings: papio anubis, in vivo
Summary of the method: as §1

Plasma = test: Metabolic stability of the compound in Sprague-Dawley rat plasma at 20 kBq/ml at 37 degC by radio-HPLC analysis; assay type: ADME, cell-free
Summary of the method: (§5)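 Plasma spiked with 20 kBq/mL [18F]DPA-714, triplicate. Extracted with acetonitrile at time zero, or after incubation at 37°C (190 min for baboon plasma). Parent peak area measured by radio-HPLC.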

[24] = Metabolic stability of the compound in baboon plasma at 20 kBq/ml at 37 degC by radio-HPLC analysis; assay type: ADME, cell-free; settings: papio anubis
Summary of the method: as §5

Brain = test: Metabolic stability of the compound in Sprague-Dawley rat brain homogenate at 37 kBq at 37 degC by radio-HPLC analysis; assay type: ADME, tissue-based
Summary of the method: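 Rat brain sonicated in 0.1 M potassium phosphate, pH 7.4, at 4°C and spiked with 37 kBq [18F]DPA-714. Aliquots extracted with acetonitrile at time zero and after 180 min at 37°C. Analysed by radio-HPLC.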

[25] = Biodistribution in baboon liver at 276 +/- 60 MBq, iv up to 90 mins by PET analysis; assay type: ADME, organism-based; settings: papio anubis, in vivo, 1.5 h
Summary of the method: as §1

[26] = Biodistribution in baboon urinary bladder at 276 +/- 60 MBq, iv up to 90 mins by PET analysis; assay type: ADME, organism-based; settings: papio anubis, in vivo, 1.5 h
Summary of the method: as §1

[27] = Drug metabolism in baboon assessed as compound remaining measured at 120 mins by radio-HPLC analysis; assay type: ADME, organism-based; settings: papio anubis, in vivo; read-out: Stability
Summary of the method: as §3

[28] = Retention time in baboon plasma treated with [18F]DPA-714 by radio-HPLC analysis; assay type: ADME, cell-free; settings: papio anubis
Summary of the method: as §3

## CCN(CC)C(=O)Cc1c(-c2ccc(OCCF)cc2)nn2c(C)c(O)c(C)nc12
Liver microsome
  Drug metabolism: metabolite_detected
[1]
  Retention_time: 16.43 min

## CCN(CC)C(=O)Cc1c(-c2ccc(OCC[18F])cc2)nn2c(C)cc(C)nc12 [DPA-714 F-18]
[2]
  SUVmax: 1.93
[3]
  remaining at 3 h: < 2%
[4]
  Drug uptake: Active
[5]
  tissue uptake at 2 h: 85%
[6]
  Retention_time: 10.083 min
[7]
  SUVmax: 7.31
[8]
  half-life: 12 min
[9]
  tissue uptake at 2 h: 15%
[10]
  Kp at 2 h: 11
[11]
  SUVmax: 1.99
[12]
  SUVmax: 5.67
[13]
  SUVmax: 7.57
[14]
  SUVmax: 7.42
[15]
  Stability: 95%
[16]
  Stability: Stable
[17]
  remaining at 0.5 h: 46%
[18]
  recovery: 94%
[19]
  tissue uptake at 2 h: 65%
[20]
  half-life: 19 min
[21]
  tissue uptake at 2 h: 35%
[22]
  SUV: 4.6
[23]
  SUVmax: 12.7
Plasma
  Stability: 180 min
[24]
  Stability: 190 min
Brain
  Stability: 180 min
[25]
  SUVmax: 6.28
[26]
  SUVmax: 6.5
[27]
  remaining at 2 h: 11%

## CCN(CC)C(=O)Cc1c(-c2ccc(OCCF)cc2)nn2c(C)cc(CO)nc12
Liver microsome
  Drug metabolism: metabolite_detected
[1]
  Retention_time: 16.87 min

## CCNC(=O)Cc1c(-c2ccc(OCC[18F])cc2)nn2c(C)cc(CO)nc12
[28]
  Retention_time: 7.25 min

## CCNC(=O)Cc1c(-c2ccc(OCC[18F])cc2)nn2c(C)cc(C)nc12
[28]
  Retention_time: 8.583 min

## CCNC(=O)Cc1c(-c2ccc(OCCF)cc2)nn2c(C)cc(CO)nc12
Liver microsome
  Drug metabolism: metabolite_detected
[1]
  Retention_time: 13.88 min
